mIAP act – increases mouse intestinal alkaline phosphatase activity; activation factor at 10 µM; AID 2805; 0.24% of 330,000 active; muIAP, CDP-Star luminescence, 30 min; stronger effect = higher value; 1 = vehicle-only enzyme signal, 0 = enzyme-free wells;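 active means activation factor of at least 2 at 20 µM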
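Assay system: mouse IAP enzyme; Reagent: CDP-Star chemiluminescent phosphatase substrate; Compound: DMSO-dissolved test compounds; Incubation: 30 min, room temperature; Technique: luminescence from enzymatic CDP-Star hydrolysis; Controls: DMSO-only wells and no-enzyme negative control.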
bIAP inhibitor – blocks bovine intestinal alkaline phosphatase activity; purified bovine IAP, CDP-star luminescence, 30 min; inhibition, % at 20 µM; 190,000 tested, under 10 active;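 active means over 50% inhibition of intestinal alkaline phosphatase at 20 µM in the single-dose screen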
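Assay system – bovine IAP enzyme · Quantity – bovine IAP at 1/65,000,000 final dilution · Detection – CDP-star luminescence signal · Times – 30 min reaction at room temperature · Also added – CDP-star substrate at 30 µM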
bIAP act – increases bovine intestinal alkaline phosphatase activity; 0.17% of 200,000 active; activation factor at 20 µM; purified bovine IAP, CDP-star luminescence, 30 min; stronger effect = higher value; fold of DMSO-control signal, blank-subtracted;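 active means activation factor of 2 or more at 20 µM, a signal rise over negative controls twice the positive control's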
hIAP inh – human IAP inhibition | inhibition, % at 10 µM | purified IAP, CDP-Star luminescence, 30 min | P09923 | 0.12% of 330,000 active;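 active means inhibition reaching a set limit with compound at 10 µM in the primary screen, cut at about 35% in these data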;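 further: plate controls were DMSO wells with enzyme for no effect and no-enzyme buffer wells for full effect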
Target sequence (P09923 whole entry, looked up): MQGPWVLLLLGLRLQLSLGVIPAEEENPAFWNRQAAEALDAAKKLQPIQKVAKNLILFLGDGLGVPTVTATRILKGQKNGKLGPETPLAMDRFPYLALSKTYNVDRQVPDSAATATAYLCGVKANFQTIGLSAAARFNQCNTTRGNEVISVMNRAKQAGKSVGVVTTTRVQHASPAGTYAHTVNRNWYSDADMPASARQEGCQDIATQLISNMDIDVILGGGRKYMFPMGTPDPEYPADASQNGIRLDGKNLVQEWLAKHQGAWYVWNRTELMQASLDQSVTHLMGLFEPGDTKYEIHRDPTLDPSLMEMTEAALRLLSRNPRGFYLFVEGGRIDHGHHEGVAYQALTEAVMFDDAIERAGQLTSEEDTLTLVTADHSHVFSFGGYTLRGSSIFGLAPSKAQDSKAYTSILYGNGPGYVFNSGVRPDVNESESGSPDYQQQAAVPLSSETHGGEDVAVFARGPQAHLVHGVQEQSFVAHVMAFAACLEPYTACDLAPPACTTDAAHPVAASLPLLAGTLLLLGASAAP
hIAP act – human IAP activation; activation factor at 10 µM; purified human IAP, CDP-Star luminescence, 30 min; stronger effect = higher value; 1 = vehicle-only enzyme, 0 = enzyme-free background; P09923; 0.16% of 330,000 active;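 active means activation factor of the enzyme at least 2-fold when tested at 20 µM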
mIAP block – blocks mouse intestinal alkaline phosphatase | inhibition, % at 10 µM | AID 2806 | purified mouse IAP, CDP-Star luminescence, 30 min | 0.2% of 330,000 active;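 active means inhibition of at least 40% at 10 µM in the primary screen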;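 further: plate controls were DMSO with enzyme for no effect and no enzyme wells for full effect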
hIAP act conf – human IAP activation confirmation. shares compounds with hIAP act. 10% of 880 active. activation (%Activity, negative = activation), % at 8.3 µM. AID 434926. purified IAP, CDP-Star luminescence, 30 min; stronger effect = lower value;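 active means at least twofold enzyme activation in any of six single-dose repeats, which the averaged readout prints as negative percent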
Starred values were filed as active, the others as inactive. Sampled rows, rich in hits. Any-hit rate of the full collection: about 0.79%.

How did COC(=O)N/N=C/c1ccc([N+](=O)[O-])o1 do in these assays?
mIAP act: 0.76; bIAP inhibitor: 20; bIAP act: 0.8; hIAP inh: 10; hIAP act: 0.9; mIAP block: 24

How did Nc1nc(-c2ccco2)cs1 do in these assays?
mIAP act: 0.69; bIAP inhibitor: 30; bIAP act: 0.7; hIAP inh: 15; hIAP act: 0.85; mIAP block: 31

How did COc1ccc(-n2nc3c(N4CCC(C(=O)NCc5cccc(C)c5)CC4)nnc(C)c3c2C)cc1 do in these assays?
mIAP act: 1.3; hIAP inh: -121; hIAP act: 2.2*; mIAP block: -27; hIAP act conf: -42

Results for CNc1ccc(S(=O)(=O)NCC(=O)NCCCc2ccccc2)cc1[N+](=O)[O-] ?
mIAP act: 1.1; hIAP inh: 35*; hIAP act: 0.65; mIAP block: -9; hIAP act conf: 5

What do the screens show for `O=C(c1ccc2nc(-c3ccco3)c(-c3ccco3)nc2c1)N1CCN(c2ccccc2)CC1`?
mIAP act: 0.84; bIAP inhibitor: 1; bIAP act: 1; hIAP inh: -5; hIAP act: 1; mIAP block: 16

What do the screens show for `NC(=O)C1CC12c1ccccc1-c1ccccc12` (stereo unspecified)?
mIAP act: 1; hIAP inh: 2; hIAP act: 0.98; mIAP block: -3

Results for Cc1cc(-n2c(SCC(=O)NCCC3=CCCCC3)nc3n[nH]c(C)c3c2=N)ccc1Cl ?
mIAP act: 1.2; hIAP inh: -106; hIAP act: 2.1*; mIAP block: -21; hIAP act conf: -29

Results for C/C(=N/NC(=O)c1ccc(Cn2cccn2)o1)c1cccc(NC(=O)c2ccncc2)c1 ?
mIAP act: 1; hIAP inh: 46*; hIAP act: 0.54; mIAP block: -5; hIAP act conf: -101*

How did CCCSc1cc(NCCOC(=O)CCC)c([N+](=O)[O-])c2nonc12 do in these assays?
mIAP act: 0.83; bIAP act: 0.4; hIAP inh: 9; hIAP act: 0.91; mIAP block: 17

How did COc1ccc(CCNC(=O)CCCCC(=O)NCCc2ccc(OC)cc2)cc1 do in these assays?
mIAP act: 0.9; hIAP inh: 2; hIAP act: 0.98; mIAP block: 10

Results for O=C(NNC(=O)c1nc2ccccc2[nH]1)OCc1ccccc1 ?
mIAP act: 0.88; hIAP inh: -161; hIAP act: 2.6*; mIAP block: 12; hIAP act conf: -25

What do the screens show for `Cc1cccc(CC(Cc2nc3ccccc3[nH]2)c2nc3ccccc3[nH]2)c1` (stereo unspecified)?
mIAP act: 1.4; bIAP inhibitor: -332; bIAP act: 4.3*; hIAP inh: -140; hIAP act: 2.4*; mIAP block: -41; hIAP act conf: 30

What do the screens show for `c1ccc(COc2ccc(CNn3cnnc3)cc2)cc1`?
mIAP act: 0.98; bIAP inhibitor: 4; bIAP act: 1; hIAP inh: 54*; hIAP act: 0.46; mIAP block: 2; hIAP act conf: -5

What do the screens show for `Cc1cc2c(n1-c1ccc(C(=O)O)cc1)CCCCC2`?
mIAP act: 1; hIAP inh: -13; hIAP act: 1.1; mIAP block: 0

How did CCN(CC)c1ccc(S(=O)(=O)N2CCOCC2)cc1NC(=O)CNCc1ccccc1 do in these assays?
mIAP act: 1.1; hIAP inh: -26; hIAP act: 1.3; mIAP block: -11

How did Cn1c(/C(C#N)=C(\O)c2ccc(Br)s2)nc2ccccc21 do in these assays?
mIAP act: 0.95; hIAP inh: 47*; hIAP act: 0.53; mIAP block: 5; hIAP act conf: 27

Results for Cc1ccc(OCC(=O)NCCCNC(=O)c2cnccn2)cc1C ?
mIAP act: 1; hIAP inh: -10; hIAP act: 1.1; mIAP block: -4

How did Cc1oc2ccc(O)cc2c1C(=O)c1ccc([N+](=O)[O-])cc1 do in these assays?
mIAP act: 0.71; bIAP inhibitor: 8; bIAP act: 0.9; hIAP inh: -8; hIAP act: 1.1; mIAP block: 29

How did COC(=O)CSc1nc2cc3c(cc2cc1C)OCO3 do in these assays?
mIAP act: 0.94; bIAP inhibitor: 13; bIAP act: 0.9; hIAP inh: 2; hIAP act: 0.98; mIAP block: 6

What do the screens show for `O=c1c2ccccc2nc(/C=C/c2cc(Br)ccc2O)n1CCCO`?
mIAP act: 0.91; hIAP inh: -2; hIAP act: 1; mIAP block: 9

How did CCCOc1cc(N(CC)CC)ccc1/C=C(/C#N)c1nc2ccc(C)cc2[nH]1 do in these assays?
mIAP act: 0.68; bIAP inhibitor: 48; bIAP act: 0.5; hIAP inh: 37*; hIAP act: 0.63; mIAP block: 32; hIAP act conf: 4

Results for Fc1ccc(N2N=C(c3cccs3)CC2c2ccccc2)cc1 (stereo unspecified) ?
mIAP act: 1.8; bIAP inhibitor: -34; bIAP act: 1.3; hIAP inh: -1; hIAP act: 1; mIAP block: -80

What do the screens show for `O=c1oc(-c2ccc(O)c(O)c2)cc2cc(O)cc(O)c12`?
mIAP act: 0.65; hIAP inh: 69*; hIAP act: 0.31; mIAP block: 35; hIAP act conf: 25

Results for Cc1ccc(-c2cc(C(=O)N/N=C/c3ccccc3O)n[nH]2)o1 ?
mIAP act: 0.84; hIAP inh: -214; hIAP act: 3.1*; mIAP block: 16; hIAP act conf: 39

Results for COC(=O)N1C(=O)[C@](Cc2ccccc2)(c2ccccc2)N1C(=O)OC ?
mIAP act: 1; hIAP inh: 4; hIAP act: 0.96; mIAP block: -4

How did CN(C)c1ccc(/C=C2/C=C(c3ccc4c(c3)CCCC4)OC2=O)cc1 do in these assays?
mIAP act: 0.67; hIAP inh: 43*; hIAP act: 0.57; mIAP block: 33; hIAP act conf: 4

What do the screens show for `O=C1CC(/C=C/c2ccncc2)=Nc2ccccc2N1`?
mIAP act: 0.98; bIAP inhibitor: -12; bIAP act: 1.1; hIAP inh: 11; hIAP act: 0.89; mIAP block: 2

How did c1ccc(CC2=NCCN2)cc1 do in these assays?
mIAP act: 1.1; bIAP inhibitor: 6; bIAP act: 0.9; hIAP inh: -4; hIAP act: 1; mIAP block: -14

High-throughput results deposited in PubChem by Sanford-Burnham Center for Chemical Genomics.
